# SENP7 inh: blocks the human protease SENP7 | recombinant SENP7, Z-RLRGG-aminoluciferin luminescence, 40 min | actives 1.5% (n = 330,000) | Q9BQF6 | inhibition, % at 5 µM | AID 434973;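 active = inhibition above about 50% at the single test dose, limit read from the data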;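 note: plate controls were DMSO with enzyme for no effect and no enzyme buffer wells for full effect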
# SENP1 FRET inh: blocks the human SENP1 SUMO protease catalytic domain | Q9P0U3 | recombinant SENP1 catalytic domain, CyPet-SUMO1-YPet FRET cleavage | inhibition, % at 10 µM | actives 0.21% (n = 360,000);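 active = inhibition at least 30% at 10 µM, raw YFP signal under a set limit, fluorescence ratio 0.5 to 1.5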;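 note: 0% = enzyme with DMSO and 100% = no enzyme wells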
# Target sequence (Q9P0U3 419-644 limits assumed): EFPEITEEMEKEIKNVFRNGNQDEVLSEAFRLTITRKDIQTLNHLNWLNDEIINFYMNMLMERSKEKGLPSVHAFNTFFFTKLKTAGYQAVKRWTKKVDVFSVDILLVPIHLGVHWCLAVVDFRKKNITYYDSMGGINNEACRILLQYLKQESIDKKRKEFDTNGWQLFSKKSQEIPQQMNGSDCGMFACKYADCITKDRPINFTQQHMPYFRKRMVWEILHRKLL
#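 Test system: recombinant human SENP1 catalytic domain, His6-tagged / Medium: pH 8 Tris buffer with EDTA, NaCl, BME, BSA, NP40, catalase / Also added: SUMO1 FRET substrate flanked by Cypet and Ypet, 25 nM / Times: 50 min reaction at room temperature / Signal: FRET, CFP and YFP emission / Control set: no-enzyme low control and enzyme-plus-DMSO high control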
# SENP8 block-1: blocks human SENP8 cleavage of Nedd8 substrate; inhibition, % at 20 µM; recombinant SENP8, Nedd8 substrate fluorescence; actives 0.64% (n = 360,000); Q96LD8; in the data active = inhibition mostly above about 40%, no sharp cut-off; inactive = mostly below about 27%
# Target sequence (Q96LD8 whole entry, looked up): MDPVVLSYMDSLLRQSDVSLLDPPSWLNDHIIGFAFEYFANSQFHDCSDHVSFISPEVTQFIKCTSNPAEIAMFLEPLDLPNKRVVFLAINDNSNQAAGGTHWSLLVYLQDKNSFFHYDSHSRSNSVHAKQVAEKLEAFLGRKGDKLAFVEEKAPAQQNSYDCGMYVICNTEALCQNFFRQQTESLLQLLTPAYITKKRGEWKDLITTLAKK
# Platelet DG rel: platelet dense granule release activity | human platelet-rich plasma, SFLLRN dense granule ATP release, luminescence | inhibition, %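 (compounds screened at 7.5 µM in platelet-rich plasma)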 | actives 0.22% (n = 300,000);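 active = mean replicate score, as percent of positive control, at or above 50; inconclusive = mean below 50 but at least one replicate at or above 50; inactive = mean and every replicate below 50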
# SENP6 inh: inhibitors of human SENP6 protease. actives 1.8% (n = 330,000). Recombinant SENP6 catalytic domain, aminoluciferin luminescence. AID 2599. inhibition, % at 10 µM;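 active = inhibition above about 50% at the single tested dose, limit read from the data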;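 note: plate controls were DMSO wells with enzyme for no effect and DMSO wells lacking enzyme for full effect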
# SENP8 block-2: inhibitors of human SENP8 protease; Q96LD8; purified SENP8, Z-RLRGG-aminoluciferin cleavage, luminescence; inhibition, % at 10 µM; actives 1.2% (n = 330,000); in the data active = inhibition above about 50%
# SENP8 conf: human SENP8 inhibition, confirmed; shares compounds with SENP7 inh; Recombinant SENP8, Z-RLRGG-aminoluciferin luminescence, 60 min; inhibition, % at 12.5 µM; actives 40% (n = 6,200); AID 488912;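 active = mean inhibition across replicates above about 50%, limit read from the data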
# SENP6 confirm: confirmation of human SENP6 protease inhibitors | shares compounds with SENP7 inh | recombinant SENP6, Z-RLRGG-aminoluciferin luminescence | inhibition, % at 12.5 µM | actives 58% (n = 6,200) | AID 488915
# SENP7 confirm: confirmation of human SENP7 protease inhibitors | shares compounds with SENP7 inh | recombinant SENP7, Z-RLRGG-aminoluciferin luminescence, 40 min | inhibition, % at 12.5 µM | actives 69% (n = 6,200)
# Casp3 SENP sel: caspase-3 inhibition (SENP selectivity assay). purified caspase-3, Z-DEVD-aminoluciferin luminescence, 60 min. shares compounds with SENP7 inh. inhibition, % at 12.5 µM. actives 60% (n = 6,200);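 active = mean inhibition above about 50%, limit read from the data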;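 note: plate controls were enzyme with DMSO for no effect and wells without caspase-3 for full effect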
# Target sequence (P42574 28-227 limits assumed): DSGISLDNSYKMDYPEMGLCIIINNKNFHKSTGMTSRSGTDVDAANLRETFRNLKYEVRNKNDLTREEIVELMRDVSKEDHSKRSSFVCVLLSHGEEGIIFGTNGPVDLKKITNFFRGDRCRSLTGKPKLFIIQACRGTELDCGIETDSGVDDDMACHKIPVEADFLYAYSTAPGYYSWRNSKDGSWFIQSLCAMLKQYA
# SENP luc ctr: luminescence interference (SENP counter-screen); actives 39% (n = 6,200); shares compounds with SENP7 inh; AID 488919; Pre-incubated SENP8/Z-RLRGG-aminoluciferin, luciferase luminescence interference; inhibition, % at 12.5 µM;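 active = mean inhibition above about 50% when retested at one dose, limit read from the data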;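 note: plate controls were DMSO wells with completed reaction for no effect and substrate without enzyme for full effect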
# Active calls of the source: *; ? = inconclusive; · = no result shown. Compounds with a hit are over-represented: about 2.6% of the library has one in this group of screens.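 Rule for the calls, unless noted: active = mean inhibition above about 50% in the one-dose retest (limit read from the data); inactive = the rest.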
SMILES,SENP7 inh,SENP1 FRET inh,SENP8 block-1,Platelet DG rel,SENP6 inh,SENP8 block-2,SENP8 conf,SENP6 confirm,SENP7 confirm,Casp3 SENP sel,SENP luc ctr
COc1ccc(CNC(=O)C(=O)NCC2OCCN2S(=O)(=O)c2ccccc2)cc1 (centres undefined),2.8,-3.8,0.0,-1.1,-13.3,-1.3,·,·,·,·,·
Brc1ccc(-c2nc(-c3ccccn3)no2)o1,89.1*,-0.7,1.7,-5.0,89.0*,86.9*,92.6*,93.5*,100.8*,96.2*,91.6*
C[C@H]1CN([C@@H](C)CO)S(=O)(=O)c2ccc(Br)cc2O[C@@H]1CN(C)C(=O)Cc1ccccc1,·,0.0,-5.6,·,·,·,·,·,·,·,·
c1ccc(-c2noc(-c3cccnc3)n2)cc1,6.8,-0.1,12.0,5.7,76.0*,58.2*,2.6,60.3*,88.2*,77.4*,15.5
Cc1occc1C(=O)N/N=C/c1ccc(N(C)C)cc1,97.9*,-6.3,-449.7,77.9*,96.1*,96.4*,10.8,100.2*,103.6*,99.1*,98.0*
COc1ccc(-c2cc3ncnc(Cl)c3s2)cc1,45.7,-69.0,-313.4,14.2,83.4*,83.7*,-22.3,34.1,48.3,39.5,12.1
O=C(CN1CCN(S(=O)(=O)N2CCOCC2)CC1)Nc1cc(Cl)cc(Cl)c1,-3.1,-0.8,-1.6,-5.1,-28.1,-2.4,·,·,·,·,·
Cc1cc(C(=O)Nc2nc3c(s2)CCCC3)no1,56.3*,2.5,9.8,-10.6,62.9*,18.6,45.5,41.8,79.6*,75.3*,54.5*
CC1=NN(C(N)=S)C(=O)C1N=Nc1c(Cl)cc([N+](=O)[O-])cc1Cl (centres undefined),81.7*,6.6,47.2*,-2.1,97.8*,95.4*,96.1*,96.2*,101.3*,94.7*,65.4*
O=C(O)c1ccc(-c2noc(-c3cccc(C(F)(F)F)c3)n2)cc1,3.9,0.9,13.0,4.1,58.4*,40.6,53.8*,55.9*,80.1*,55.7*,53.5*
CCOc1ccc(/C=C/[N+](=O)[O-])c2ccccc12,27.5,-12.4,18.2,1.9,67.2*,44.1,13.5,6.8,13.1,7.6,3.5
O=C(c1ccc(-c2ccccc2Cl)o1)N1CCC1,-3.0,1.5,17.6,·,5.2,-5.2,·,·,·,·,·
Clc1ccccc1Nc1nc(-c2cccnc2)cs1,82.8*,1.8,19.8,15.6,87.9*,73.6*,88.9*,85.5*,96.7*,66.0*,53.0*
CC1Cc2cc(/C=C3/SC(=S)NC3=O)ccc2O1 (centres undefined),2.4,-13.8,21.8,-22.4,74.2*,67.2*,11.2,76.2*,83.9*,46.7,0.3
CCOC(=O)[C@@H](NC(=O)CC[C@H]1O[C@@H](n2cc(C)c(=O)[nH]c2=O)C[C@@H]1O)C(C)C,·,2.7,-14.0,·,·,·,·,·,·,·,·
CCC(=O)N(CCC(Cc1ccccc1)c1ccco1)Cc1ccco1 (centres undefined),0.8,-1.5,-25.0,-0.3,2.0,-12.9,·,·,·,·,·
COc1ccc(-c2nc(-c3cccnc3)no2)cc1OC,23.5,2.5,-13.8,-6.4,11.5,5.1,·,·,·,·,·
CCCCN(CC)c1nc(N)c2c(N)nc(OCC)cc2c1C#N,23.8,-47.5,-275.5,-0.7,67.3*,66.4*,-3.3,12.9,2.2,-5.6,-5.0
COc1ccc(-c2csc(NC(=O)c3ccccc3Br)c2C(=O)O)cc1,5.8,0.8,5.0,23.3,52.5*,29.8,49.4,48.6,68.5*,47.9,61.6*
CN(C(=O)c1ccc(Br)o1)C1(C)CCS(=O)(=O)C1 (centres undefined),-0.5,0.4,3.6,19.1,-15.3,-5.3,·,·,·,·,·
CCN(CC)c1ccc(Nc2nc(-c3cccnc3)cs2)cc1,10.9,4.4,15.7,17.2,62.1*,56.8*,55.8*,51.7*,87.8*,47.0,22.0
Cc1cccc(C)c1NC(=O)C1(C)CSCC(=O)N1CCCn1ccnc1 (centres undefined),·,3.1,12.0,·,·,·,·,·,·,·,·
Cn1ncc(N=Cc2ccccc2[N+](=O)[O-])c1C(N)=O,-8.7,2.0,-5.2,-12.6,-7.1,-1.4,·,·,·,·,·
CS(=O)(=O)N(CC(=O)Nc1cccc(Br)c1)Cc1ccccc1,1.1,1.5,10.8,-1.2,10.4,-4.1,·,·,·,·,·
CC(C)CN1C(=O)C(=O)N(CC(=O)c2ccc[nH]2)C1=O,-9.0,1.1,7.2,-6.5,4.7,7.5,·,·,·,·,·
SMILES,SENP7 inh,SENP1 FRET inh,SENP8 block-1,Platelet DG rel,SENP6 inh,SENP8 block-2,SENP8 conf,SENP6 confirm,SENP7 confirm,Casp3 SENP sel,SENP luc ctr
Cc1cccc(C)c1NC(=O)CNC(=O)C1CC(=O)N(Cc2ccccc2)C1 (centres undefined),2.7,0.2,12.2,9.0,4.2,5.9,·,·,·,·,·
O=[N+]([O-])c1cc(/C=N/N2CCOCC2)cs1,0.6,1.0,16.3,4.8,-39.9,-8.8,·,·,·,·,·
CCn1c(C)cc(C(=O)COC(=O)c2cccnc2SC)c1C,48.8,0.1,14.1,·,-15.8,46.2,·,·,·,·,·
O=C(COC(=O)c1cccnc1Cl)c1ccc(Cl)s1,76.3*,3.0,10.8,·,55.9*,41.6,67.0*,62.9*,87.5*,79.9*,76.0*
O=C(c1cc(-c2ccc(Cl)cc2)on1)N1CCCC1,33.1,0.0,20.2,-0.7,56.1*,33.0,17.5,12.7,31.8,21.6,-1.9
CC1CCC/C(=N/Nc2ccc([N+](=O)[O-])cc2[N+](=O)[O-])C1 (centres undefined),-7.1,1.7,36.9,-0.9,-10.4,-17.0,·,·,·,·,·
COc1ccc(NC(=O)Nc2ccccc2SC)cc1,97.6*,-0.8,19.8,25.6,95.7*,92.0*,95.1*,95.7*,100.6*,95.6*,16.5
C=CCn1c(SCC(=O)NC2CCCc3ccccc32)nnc1-c1ccncc1 (centres undefined),-6.7,-5.7,-13.2,-4.1,-2.1,-2.5,·,·,·,·,·
Cn1cccc1/C=C1\Cc2ccccc2C1=O,92.9*,-34.4,-255.6,36.0,-7.9,91.9*,66.5*,91.0*,99.2*,92.7*,36.1
N/C(=N\OC(=O)c1ccccc1)c1ccccn1,98.5*,2.4,4.5,15.2,96.3*,92.1*,97.1*,97.9*,102.0*,97.7*,95.4*
CCOC(=O)Cc1csc(NC(=O)c2cc3ccccc3o2)n1,28.7,1.2,-23.2,4.8,9.9,17.9,·,·,·,·,·

# Source: PubChem BioAssay (several laboratories)
